Experiments:
[1] = Inhibition of Influenza B virus (B/Perth/211/2001) recombinant neuraminidase E197 mutant expressed in Sf21 insect cells after 60 mins by MUNANA based assay
Method in brief: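 The enzyme source was virus grown in cell culture and solubilized in 1% CHAPS (final), then titrated to give similar fluorescence. Inhibitor (serial log10 dilutions in water, 0.01–10000 nM; one inhibitor 0.01–10000 μM) was added together with 100 μM MUNANA, with no preincubation. Fluorescence was read every minute for 60 min without stop solution. […] Duplicates.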

[2] = Inhibition of Influenza B virus (B/Perth/211/2001) recombinant neuraminidase E197 mutant expressed in Sf21 insect cells preincubated for 30 mins measured after 60 mins by MUNANA based assay
Method in brief: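 Virus detergent extract (1% CHAPS final, titrated to similar fluorescence) was preincubated for 30 min with inhibitor (serial log10 dilutions in water, 0.01–10000 nM; one inhibitor 0.01–10000 μM). 100 μM MUNANA was then added and fluorescence read every minute for 60 min without stop solution. […] Duplicates.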

Structure (SMILES) | IC50 [1] | Ki [1] | IC50 [2] | Ki [2]
CCC(CC)[C@H](NC(C)=O)[C@@H]1[C@H](O)[C@@H](C(=O)O)C[C@H]1NC(=N)N [PERAMIVIR ANHYDROUS] | 75.2 nM | 8.3 nM | 41.5 nM | 8.2 nM
CCOC(=O)C1=C[C@@H](OC(CC)CC)[C@H](NC(C)=O)[C@@H](N)C1 [OSELTAMIVIR] | 660 nM | 84 nM | – | –
O=C(O)C1(F)O[C@H]([C@H](O)[C@H](O)CO)[C@H](O)[C@@H](O)C1F (some centres not stated) | 19400 nM | – | – | –
